The results in this text go back to PubChem BioAssay AID493050 (Broad Institute, 2011).

The structures appear in SMILES notation. Several values for one entry are separate records, joined by “and”; a condition that tells them apart may be missing. Equal values may be shown once. Activity calls are given as the source filed them.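 How the source made its calls: active means viability falling with dose, half-maximal potency at or under ten times the top valid dose; inconclusive means flat partial loss of viability, or an unreliable curve fit; inactive means the rest, including a rising signal.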

System in the first assay: not listed separately
Description: viability loss in HRASV12 DRD fibroblasts, dose response, cell-based, DRD BJ fibroblasts, dry powder, set 2 (AID 493050). The note with it: DRD (HRASV12 BJ) fibroblasts viability, Alamar Blue, 48 h; at 48 µM (top of the series). The method, boiled down: (§1)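 Assay system: DRD BJ fibroblasts expressing SV40 ST, dn-p53, cyclin D1, CDK4mut, HRASV12; signal: Alamar Blue fluorescence, excitation 544 nm, emission 590 nm; incubation: 48 h compound treatment, ~16 h dye incubation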
On the technique in general: Alamar Blue is a resazurin reagent that responds to reducing activity.
Consider `O=C(c1noc2ccccc12)N1CCN(C(c2ccccc2)c2ccccc2)CC1`, for which the activity change, negative = viability loss was 4.79% (inactive).
On the same count and under the same terms, the same measure for `O=[N+]([O-])c1ccc(CN2CCN(C(c3ccccc3)c3ccccc3)CC2)o1`: -0.32% (inactive); for `Cc1onc(C(=O)N2CCN(C(c3ccccc3)c3ccccc3)CC2)c1N`: 1.23% (inactive); for `Cc1onc(C(=O)N2CCN(C(c3ccccc3)c3ccccc3)CC2)c1C`: 10.5% (inactive).
For the molecule `Cc1ccc(C(=O)N2CCN(C(c3ccccc3)c3ccccc3)CC2)c([N+](=O)[O-])c1`, the activity change, negative = viability loss is 15.7% (inactive).
Turning to `Cc1onc(C(=O)N2CCN(C(c3ccccn3)c3ccccn3)CC2)c1[N+](=O)[O-]`, the activity change, negative = viability loss is 3.35% (inactive).
On to `CC(C)c1onc(C(=O)N2CCN(C(c3ccccc3)c3ccccc3)CC2)c1[N+](=O)[O-]`, for which the activity change, negative = viability loss was 4.37% (inactive).
Take `Cc1onc(C(=O)N2CCN(C(c3ccncc3)c3ccncc3)CC2)c1[N+](=O)[O-]`: the activity change, negative = viability loss is 1.3% (inactive).
As for `CC(=O)Nc1c(C(=O)N2CCN(C(c3ccccc3)c3ccccc3)CC2)noc1C`, the activity change, negative = viability loss was 5.57% (inactive).
Take `Cc1onc(C(=O)N2CCN(C(c3ccccc3)c3ccccc3)CC2)c1Br`: the activity change, negative = viability loss was 8.89% (inactive).
Turning to `Cc1oc(C)c(C(=O)N2CCN(C(c3ccccc3)c3ccccc3)CC2)c1C`, the activity change, negative = viability loss was 11.7% (inactive).
Same read-out and setting: the same measure for `Cc1onc(C(=O)N2CCN(C(c3ccccc3)c3ccccc3)CC2)c1NS(C)(=O)=O`: 2.79% (inactive).

The same assay, now with this note: DRD (HRASV12 BJ) fibroblasts viability, Alamar Blue, 48 h; at 68 µM (top of the series).
In the case of `Cc1onc(C(=O)NCc2ccc(F)cc2)c1[N+](=O)[O-]`, the activity change, negative = viability loss is 0.881% (inactive).
Turning to `Cc1onc(C(=O)N2CCOCC2)c1[N+](=O)[O-]`, the activity change, negative = viability loss is 4.86% (inactive).
On to `CCOC(=O)N1CCN(C(=O)c2noc(C)c2[N+](=O)[O-])CC1`, for which the activity change, negative = viability loss is 6.53% (inactive).
As to `Cc1cc(C(=O)N2CCN(Cc3ccccc3)CC2)no1`, the activity change, negative = viability loss is -2.15% (inactive).
Regarding `COc1ccccc1N1CCN(C(=O)c2noc(C)c2[N+](=O)[O-])CC1`, the activity change, negative = viability loss was 0.386% (inactive).

In the next assay the test system is DRD (HRASV12 BJ) fibroblasts viability, Alamar Blue, 48 h. The assay is described as above.
Conditions: not given
The method, boiled down:
as §1
As for `O=C(c1ccc([N+](=O)[O-])o1)N1CCN(C(c2ccc(F)cc2)c2ccc(F)cc2)CC1`, the AC50 is 13.1 µM.
For the molecule `COc1ccc(C(c2ccc(OC)cc2)N2CCN(C(=O)c3ccc([N+](=O)[O-])o3)CC2)cc1`, the concentration at half-maximal activity (AC50) was 8.37 µM.
As for `O=C(c1ccc([N+](=O)[O-])o1)N1CCN(C(c2ccccc2)c2ccccc2)CC1`, the AC50 was 19.4 µM.
For the molecule `Cc1onc(C(=O)N2CCN(C(c3ccc(F)cc3)c3ccc(F)cc3)CC2)c1[N+](=O)[O-]`, the AC50 is 0.226 µM.
Take `Cc1onc(C(=O)N2CCN(C(c3ccc(Cl)cc3)c3ccc(Cl)cc3)CC2)c1[N+](=O)[O-]`: the concentration at half-maximal activity (AC50) is 0.107 µM.
For `Cc1onc(C(=O)NCCNC(c2ccccc2)c2ccccc2)c1[N+](=O)[O-]`, the AC50 was 16 µM.
With `Cc1onc(C(=O)N2CCN(C(c3ccccc3)c3ccccc3)CC2)c1[N+](=O)[O-]`, the AC50 was 4.75 µM and 1.71 µM.
In the case of `COc1ccc(C(c2ccc(OC)cc2)N2CCN(C(=O)c3noc(C)c3[N+](=O)[O-])CC2)cc1`, the AC50 was 1.85 µM.
For the molecule `Cc1onc(C(=O)N2CCN(C(c3ccccc3)c3ccc(Cl)cc3)CC2)c1[N+](=O)[O-]` (centres undefined), the AC50 was 0.21 µM.
For the molecule `O=C(c1ccc([N+](=O)[O-])o1)N1CCCN(C(c2ccccc2)c2ccccc2)CC1`, the AC50 is 46.5 µM.
As to `Cc1onc(C(=O)N2CCCN(C(c3ccccc3)c3ccccc3)CC2)c1[N+](=O)[O-]`, the AC50 was 1.1 µM.
As for `O=C(NCCNC(c1ccccc1)c1ccccc1)c1ccc([N+](=O)[O-])o1`, the AC50 was 8.27 µM.

One may read the AC50 as the concentration at which the activity in the assay is half-maximal.
